Reference: ChEMBL document CHEMBL4052722, “Virtual screening, synthesis and biological evaluation of DNA intercalating antiviral agents” (Bioorg Med Chem Lett, 2017)
Calls of active or inactive are those of the source. No cut-off for these calls is given here.

Tests used:
[1] = Cytotoxicity against African green monkey CV1 cells assessed as cell viability at 0.1 to 100 uM preincubated for 4 hrs measured after 24 hrs by MTT assay relative to control; format: cell-based, CV-1; details: chlorocebus aethiops, read-out: Activity
Outline: (§1)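 CV-1 cells were exposed to test samples at 0.1, 10 and 100 μM. Viability was read by MTT assay.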

[2] = Cytotoxicity against African green monkey CV1 cells assessed as reduction in cell viability preincubated for 4 hrs measured after 24 hrs by MTT assay relative to control; format: cell-based, CV-1; details: chlorocebus aethiops; outline: as §1
Bos taurus = species on record: Bos taurus; assay: Displacement of ethidium bromide from calf thymus DNA by fluorescence binding assay
[3] = Selectivity index, ratio of CC50 for African green monkey CV1 cells to IC50 for Vaccinia virus LIVP harboring GFP infected in African green monkey CV1 cells; format: toxicity; details: read-out: Ratio CC50/IC50
[4] = Cytotoxicity against African green monkey CV1 cells assessed as viable cells at 30 uM after 110 hrs by real-time cells analysis relative to control; format: cell-based, CV-1; details: chlorocebus aethiops, read-out: Activity
Outline: (§2)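 CV-1 cell viability was monitored in real time on an xCelligence Real-Time Cell Analyzer. This ran in parallel with the plaque-forming assay, in which cells were pre-incubated with the compounds for 4 h before infection.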

[5] = tested on: Vesicular stomatitis virus; assay: Antiviral activity against Vesicular stomatitis virus at 0.2 to 620 uM after 24 hrs post infection relative to control; format: functional
L929 = assay: Induction of IFN-alpha activity in mouse L929 cells infected with Encephalomyocarditis virus at 10 uM preincubated with cells for overnight followed by viral infection by optical microscopic analysis; format: functional, cell-based
[6] = Cytotoxicity against African green monkey CV1 cells assessed as viable cells at 10 uM after 110 hrs by real-time cell analysis relative to control; format: cell-based, CV-1; details: chlorocebus aethiops, read-out: Activity; outline: as §2
[7] = Cytotoxicity against African green monkey CV1 cells assessed as viable cells at 1 uM after 110 hrs by real-time cell analysis relative to control; format: cell-based, CV-1; details: chlorocebus aethiops, read-out: Activity; outline: as §2

## CN1CCN(CCN2C(=O)c3cccc4cccc(c34)C2=O)CC1
[1]
  viability at 24 h, up to 100 µM: 65%
[2]
  CC50 at 24 h: 100 µM

## O=C(CCCn1c2ccccc2c2nc3ccccc3nc21)NCCCN1CCOCC1
[1]
  viability at 24 h, up to 100 µM: 85%
Bos taurus
  log Ka: 5.11
[2]
  CC50 at 24 h: > 100 µM

## COC(=O)CN1CCN(CCN2C(=O)c3cccc4cccc(c34)C2=O)CC1
[1]
  viability at 24 h, up to 100 µM: 78%
[2]
  CC50 at 24 h: > 100 µM

## c1ccc2nc3c(nc2c1)c1ccccc1n3CCNCCCN1CCOCC1
[1]
  viability at 24 h, up to 100 µM: 79%
[3]
  selectivity ratio: 4
[4]
  viability at 110 h, 30 µM: 75%
[5]
  Activity: 52%
L929
  Activity: inactive
Bos taurus
  log Ka: 6.72
[6]
  viability at 110 h, 10 µM: 110%
[2]
  CC50 at 24 h: 50 to 81 µM
[7]
  viability at 110 h, 1 µM: 107%

## CN(C)CCNC(=O)CCCn1c2ccccc2c2nc3ccccc3nc21
[1]
  viability at 24 h, up to 100 µM: 93%
Bos taurus
  log Ka: 5.01
[2]
  CC50 at 24 h: 100 µM

## CN(C)CCNC(=O)Cn1c2ccccc2c2nc3ccccc3nc21
[1]
  viability at 24 h, up to 100 µM: 94%
[5]
  Activity: 82%
Bos taurus
  log Ka: 5.38
[2]
  CC50 at 24 h: > 100 µM

## CCN(CC)CCn1c2ccc(OC)cc2c2nc3ccccc3nc21
[1]
  viability at 24 h, up to 100 µM: 60%
[2]
  CC50 at 24 h: 100 µM

## CC1CCN(CC(=O)NN2C(=O)c3cccc4cccc(c34)C2=O)CC1
[1]
  viability at 24 h, up to 100 µM: 104%
Bos taurus
  log Ka: 5.73
[2]
  CC50 at 24 h: > 100 µM

## CN(C)CCCNCCn1c2ccccc2c2nc3ccccc3nc21
[1]
  viability at 24 h, up to 100 µM: 88%
[3]
  selectivity ratio: 4
[4]
  viability at 110 h, 30 µM: 75%
[5]
  Activity: 69%
L929
  Activity: inactive
Bos taurus
  log Ka: 6.76
[6]
  viability at 110 h, 10 µM: 110%
[2]
  CC50 at 24 h: 50 to 92 µM
[7]
  viability at 110 h, 1 µM: 114%

## CN(C)CCCOC(=O)Cn1c2ccccc2c2nc3ccccc3nc21
[1]
  viability at 24 h, up to 100 µM: 87%
[5]
  Activity: 100%
Bos taurus
  log Ka: 5.28
[2]
  CC50 at 24 h: 100 µM

## O=C(CCCn1c2ccccc2c2nc3ccccc3nc21)NCCN1CCCCC1
[1]
  viability at 24 h, up to 100 µM: 93%
Bos taurus
  log Ka: 4.98
[2]
  CC50 at 24 h: 100 µM

## CN1CCN(CC(=O)NN2C(=O)c3cccc4cccc(c34)C2=O)CC1
[1]
  viability at 24 h, up to 100 µM: 84%
Bos taurus
  log Ka: 5.43
[2]
  CC50 at 24 h: 100 µM

## Cc1ccc2c(c1)c1nc3ccccc3nc1n2CCN1CCN(C)CC1
[1]
  viability at 24 h, up to 100 µM: 87%
[2]
  CC50 at 24 h: 100 µM

## O=C(CN1CCCC1)NN1C(=O)c2cccc3cccc(c23)C1=O
[1]
  viability at 24 h, up to 100 µM: 99%
Bos taurus
  log Ka: 5.41
[2]
  CC50 at 24 h: > 100 µM

## c1ccc2nc3c(nc2c1)c1ccccc1n3CCNCCN1CCCCC1
[1]
  viability at 24 h, up to 100 µM: 113%
[5]
  Activity: 52%
Bos taurus
  log Ka: 6.85
[2]
  CC50 at 24 h: > 100 µM

## O=C(CCCn1c2ccccc2c2nc3ccccc3nc21)OCCN1CCOCC1
[1]
  viability at 24 h, up to 100 µM: 102%
[5]
  Activity: 80%
Bos taurus
  log Ka: 5.7
[2]
  CC50 at 24 h: > 100 µM

## CN(C)CCNCCn1c2ccccc2c2nc3ccccc3nc21
[1]
  viability at 24 h, up to 100 µM: 99%
[5]
  Activity: 42%
Bos taurus
  log Ka: 6.83
[2]
  CC50 at 24 h: > 100 µM

## CN(CCO)CCN1C(=O)c2cccc3cccc(c23)C1=O
[1]
  viability at 24 h, up to 100 µM: 88%
[2]
  CC50 at 24 h: > 100 µM

## CC(O)N(C)CCn1c2ccccc2c2nc3ccccc3nc21 (stereo not given)
[1]
  viability at 24 h, up to 100 µM: 78%
[2]
  CC50 at 24 h: 100 µM

## O=C(CCCn1c2ccccc2c2nc3ccccc3nc21)NCCN1CCOCC1
[1]
  viability at 24 h, up to 100 µM: 95%
Bos taurus
  log Ka: 4.91
[2]
  CC50 at 24 h: > 100 µM

## CCN(CC)CCCNC(=O)Cn1c2ccccc2c2nc3ccccc3nc21
[1]
  viability at 24 h, up to 100 µM: 88%
[5]
  Activity: 85%
Bos taurus
  log Ka: 4.93
[2]
  CC50 at 24 h: 100 µM
